Data published in ChEMBL document CHEMBL4689842, “EUbOPEN Chemogenomics Library wave 1” (2021).
Values joined by “and” are separate entries in the source; they are usually repeats but may differ in a detail not shown here. Identical values can stand only once.

Test system: Fibroblast
Test: Multiplex assay against human fibroblast
Assay type: toxicity, cell-based
Procedure, shortened: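 Four dyes were applied at seeding to live cells: Hoechst33342, BioTracker Green Microtubule Cytoskeleton Dye, MitoTracker Red and Annexin V Alexa Fluor 680. Imaging after compound addition used a CQ1 microscope at 37°C and 5% CO2. CellPathfinder machine-learning gating then sorted cells into Hoechst high-intensity objects or normal cells, normal cells into healthy, pyknosed or fragmented nuclei, and pyknosed cells into mitotic or apoptotic, with tubulin, mitochondrial-mass and membrane-permeability phenotypes given as per cents of healthy-nucleus cells.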

[1] = 12 h, 1 µM, compound concentration 1 uM, replicate 1
[2] = 12 h, 1 µM, compound concentration 1 uM, replicate 2
[3] = 12 h, 10 µM, compound concentration 10 uM, replicate 1
[4] = 12 h, 10 µM, compound concentration 10 uM, replicate 2
[5] = 24 h, 1 µM, compound concentration 1 uM, replicate 1
[6] = 24 h, 1 µM, compound concentration 1 uM, replicate 2
[7] = 24 h, 10 µM, compound concentration 10 uM, replicate 1
[8] = 24 h, 10 µM, compound concentration 10 uM, replicate 2
[9] = 48 h, 1 µM, compound concentration 1 uM, replicate 1
[10] = 48 h, 1 µM, compound concentration 1 uM, replicate 2
[11] = 48 h, 10 µM, compound concentration 10 uM, replicate 1
[12] = 48 h, 10 µM, compound concentration 10 uM, replicate 2

Which results are given for `CCc1cc2c(cc1CC)CC(NC[C@H](O)c1ccc(O)c3[nH]c(=O)ccc13)C2` [INDACATEROL]?
Population Apoptotic (%) [1]: 57%; Population Fragmented Nuclei (%) [1]: 22%; Population Healthy Nuclei (%) [1]: 53%; Population Hoechst High Intensity Objects (%) [1]: 9%; Population Membrane Permeable-Phenotype (%) [1]: 21%; Population Mitochondria Different-Phenotype (%) [1]: 10%; Population Mitotic Cells (%) [1]: 42%; Population Normal (%) [1]: 90%; Population Pyknosed Nuclei (%) [1]: 23%; Population Tubulin-Different-Phenotype (%) [1]: 35%; Total Cell Count [1]: 187; Population Apoptotic (%) [2]: 33%; Population Fragmented Nuclei (%) [2]: 3%; Population Healthy Nuclei (%) [2]: 92%; Population Hoechst High Intensity Objects (%) [2]: 7%; Population Membrane Permeable-Phenotype (%) [2]: 1%; Population Mitochondria Different-Phenotype (%) [2]: 11%; Population Mitotic Cells (%) [2]: 66%; Population Normal (%) [2]: 92%; Population Pyknosed Nuclei (%) [2]: 4%; Population Tubulin-Different-Phenotype (%) [2]: 14%; Total Cell Count [2]: 71; Population Apoptotic (%) [3]: 71%; Population Fragmented Nuclei (%) [3]: 35%; Population Healthy Nuclei (%) [3]: 45%; Population Hoechst High Intensity Objects (%) [3]: 22%; Population Membrane Permeable-Phenotype (%) [3]: 1%; Population Mitochondria Different-Phenotype (%) [3]: 43%; Population Mitotic Cells (%) [3]: 28%; Population Normal (%) [3]: 77%; Population Pyknosed Nuclei (%) [3]: 19%; Population Tubulin-Different-Phenotype (%) [3]: 74%; Total Cell Count [3]: 230; Population Apoptotic (%) [4]: 68%; Population Fragmented Nuclei (%) [4]: 15%; Population Healthy Nuclei (%) [4]: 64%; Population Hoechst High Intensity Objects (%) [4]: 6%; Population Membrane Permeable-Phenotype (%) [4]: 23%; Population Mitochondria Different-Phenotype (%) [4]: 98%; Population Mitotic Cells (%) [4]: 31%; Population Normal (%) [4]: 93%; Population Tubulin-Different-Phenotype (%) [4]: 88%; Total Cell Count [4]: 71; Population Apoptotic (%) [5]: 69%; Population Fragmented Nuclei (%) [5]: 23%; Population Healthy Nuclei (%) [5]: 62%; Population Hoechst High Intensity Objects (%) [5]: 10%; Population Membrane Permeable-Phenotype (%) [5]: 18%; Population Mitochondria Different-Phenotype (%) [5]: 5%; Population Mitotic Cells (%) [5]: 30%; Population Normal (%) [5]: 89%; Population Pyknosed Nuclei (%) [5]: 13%; Population Tubulin-Different-Phenotype (%) [5]: 36%; Total Cell Count [5]: 184; Population Apoptotic (%) [6]: 14%; Population Fragmented Nuclei (%) [6]: 4%; Population Healthy Nuclei (%) [6]: 86%; Population Hoechst High Intensity Objects (%) [6]: 3%; Population Membrane Permeable-Phenotype (%) [6]: 0%; Population Mitochondria Different-Phenotype (%) [6]: 10%; Population Mitotic Cells (%) [6]: 85%; Population Normal (%) [6]: 96%; Population Pyknosed Nuclei (%) [6]: 9%; Population Tubulin-Different-Phenotype (%) [6]: 12%; Total Cell Count [6]: 73; Population Apoptotic (%) [7]: 71%; Population Fragmented Nuclei (%) [7]: 30%; Population Healthy Nuclei (%) [7]: 49%; Population Hoechst High Intensity Objects (%) [7]: 33%; Population Membrane Permeable-Phenotype (%) [7]: 5%; Population Mitochondria Different-Phenotype (%) [7]: 55%; Population Mitotic Cells (%) [7]: 28%; Population Normal (%) [7]: 66%; Population Pyknosed Nuclei (%) [7]: 19%; Population Tubulin-Different-Phenotype (%) [7]: 77%; Total Cell Count [7]: 243; Population Apoptotic (%) [8]: 89%; Population Fragmented Nuclei (%) [8]: 11%; Population Healthy Nuclei (%) [8]: 67%; Population Hoechst High Intensity Objects (%) [8]: 6%; Population Membrane Permeable-Phenotype (%) [8]: 59%; Population Mitochondria Different-Phenotype (%) [8]: 100%; Population Mitotic Cells (%) [8]: 10%; Population Normal (%) [8]: 93%; Population Pyknosed Nuclei (%) [8]: 20%; Population Tubulin-Different-Phenotype (%) [8]: 86%; Total Cell Count [8]: 78; Population Apoptotic (%) [9]: 30%; Population Fragmented Nuclei (%) [9]: 29%; Population Healthy Nuclei (%) [9]: 64%; Population Hoechst High Intensity Objects (%) [9]: 10%; Population Membrane Permeable-Phenotype (%) [9]: 20%; Population Mitochondria Different-Phenotype (%) [9]: 0%; Population Mitotic Cells (%) [9]: 69%; Population Normal (%) [9]: 89%; Population Pyknosed Nuclei (%) [9]: 6%; Population Tubulin-Different-Phenotype (%) [9]: 20%; Total Cell Count [9]: 222; Population Apoptotic (%) [10]: 100%; Population Fragmented Nuclei (%) [10]: 37%; Population Healthy Nuclei (%) [10]: 60%; Population Hoechst High Intensity Objects (%) [10]: 15%; Population Membrane Permeable-Phenotype (%) [10]: 7%; Population Mitochondria Different-Phenotype (%) [10]: 4%; Population Mitotic Cells (%) [10]: 0%; Population Normal (%) [10]: 84%; Population Pyknosed Nuclei (%) [10]: 1%; Population Tubulin-Different-Phenotype (%) [10]: 35%; Total Cell Count [10]: 82; Population Apoptotic (%) [11]: 70%; Population Fragmented Nuclei (%) [11]: 38%; Population Healthy Nuclei (%) [11]: 46%; Population Hoechst High Intensity Objects (%) [11]: 51%; Population Membrane Permeable-Phenotype (%) [11]: 1%; Population Mitochondria Different-Phenotype (%) [11]: 54%; Population Mitotic Cells (%) [11]: 29%; Population Normal (%) [11]: 48%; Population Pyknosed Nuclei (%) [11]: 14%; Population Tubulin-Different-Phenotype (%) [11]: 67%; Total Cell Count [11]: 237; Population Apoptotic (%) [12]: 66%; Population Fragmented Nuclei (%) [12]: 52%; Population Healthy Nuclei (%) [12]: 44%; Population Hoechst High Intensity Objects (%) [12]: 37%; Population Membrane Permeable-Phenotype (%) [12]: 0%; Population Mitochondria Different-Phenotype (%) [12]: 28%; Population Mitotic Cells (%) [12]: 33%; Population Normal (%) [12]: 62%; Population Pyknosed Nuclei (%) [12]: 3%; Population Tubulin-Different-Phenotype (%) [12]: 61%; Total Cell Count [12]: 465

Which results are given for `CNC(=O)c1nn(C)c2c1C(C)(C)Cc1cnc(Nc3ccc(N4CCN(C)CC4)cc3)nc1-2` [MILCICLIB]?
Population Apoptotic (%) [1]: 74%; Population Fragmented Nuclei (%) [1]: 26%; Population Healthy Nuclei (%) [1]: 59%; Population Hoechst High Intensity Objects (%) [1]: 6%; Population Membrane Permeable-Phenotype (%) [1]: 15%; Population Mitochondria Different-Phenotype (%) [1]: 7%; Population Mitotic Cells (%) [1]: 25%; Population Normal (%) [1]: 93%; Population Pyknosed Nuclei (%) [1]: 14%; Population Tubulin-Different-Phenotype (%) [1]: 30%; Total Cell Count [1]: 202; Population Apoptotic (%) [2]: 100%; Population Fragmented Nuclei (%) [2]: 64%; Population Healthy Nuclei (%) [2]: 34%; Population Hoechst High Intensity Objects (%) [2]: 34%; Population Membrane Permeable-Phenotype (%) [2]: 13%; Population Mitochondria Different-Phenotype (%) [2]: 31%; Population Mitotic Cells (%) [2]: 0%; Population Normal (%) [2]: 65%; Population Pyknosed Nuclei (%) [2]: 1%; Population Tubulin-Different-Phenotype (%) [2]: 54%; Total Cell Count [2]: 97; Population Apoptotic (%) [3]: 61% and 65% and 87%; Population Fragmented Nuclei (%) [3]: 29% and 25% and 26%; Population Healthy Nuclei (%) [3]: 40% and 48% and 55%; Population Hoechst High Intensity Objects (%) [3]: 11% and 12% and 13%; Population Mitochondria Different-Phenotype (%) [3]: 14% and 12% and 10%; Population Normal (%) [3]: 88% and 87% and 86%; Population Pyknosed Nuclei (%) [3]: 30% and 25% and 18%; Population Tubulin-Different-Phenotype (%) [3]: 77% and 74% and 40%; Population Apoptotic (%) [4]: 66% and 73% and 60%; Population Healthy Nuclei (%) [4]: 30% and 54% and 62%; Population Mitotic Cells (%) [4]: 33% and 26% and 40%; Population Normal (%) [4]: 70% and 90% and 97%; Total Cell Count [4]: 99 and 122 and 65; Population Apoptotic (%) [5]: 78%; Population Fragmented Nuclei (%) [5]: 27%; Population Healthy Nuclei (%) [5]: 57%; Population Hoechst High Intensity Objects (%) [5]: 12%; Population Membrane Permeable-Phenotype (%) [5]: 7%; Population Mitochondria Different-Phenotype (%) [5]: 13%; Population Mitotic Cells (%) [5]: 21%; Population Normal (%) [5]: 87%; Population Pyknosed Nuclei (%) [5]: 14%; Population Tubulin-Different-Phenotype (%) [5]: 33%; Total Cell Count [5]: 224; Population Apoptotic (%) [6]: 50%; Population Fragmented Nuclei (%) [6]: 60%; Population Healthy Nuclei (%) [6]: 33%; Population Hoechst High Intensity Objects (%) [6]: 33%; Population Membrane Permeable-Phenotype (%) [6]: 10%; Population Mitochondria Different-Phenotype (%) [6]: 30%; Population Mitotic Cells (%) [6]: 50%; Population Normal (%) [6]: 66%; Population Pyknosed Nuclei (%) [6]: 6%; Population Tubulin-Different-Phenotype (%) [6]: 40%; Total Cell Count [6]: 90; Population Apoptotic (%) [7]: 84% and 46% and 60%; Population Fragmented Nuclei (%) [7]: 37% and 29% and 34%; Population Healthy Nuclei (%) [7]: 47% and 50%; Population Hoechst High Intensity Objects (%) [7]: 20% and 12% and 15%; Population Mitochondria Different-Phenotype (%) [7]: 16% and 28% and 27%; Population Normal (%) [7]: 79% and 87% and 84%; Population Pyknosed Nuclei (%) [7]: 15% and 22%; Population Tubulin-Different-Phenotype (%) [7]: 46% and 80% and 58%; Population Apoptotic (%) [8]: 50% and 66% and 86%; Population Healthy Nuclei (%) [8]: 34% and 49% and 61%; Population Hoechst High Intensity Objects (%) [8]: 18%; Population Normal (%) [8]: 81%; Population Tubulin-Different-Phenotype (%) [8]: 35% and 100%; Total Cell Count [8]: 110 and 78 and 118; Population Apoptotic (%) [11]: 25% and 33%; Population Fragmented Nuclei (%) [11]: 45% and 39%; Population Healthy Nuclei (%) [11]: 42% and 49%; Population Hoechst High Intensity Objects (%) [11]: 15% and 19%; Population Membrane Permeable-Phenotype (%) [11]: 22% and 10%; Population Mitochondria Different-Phenotype (%) [11]: 15% and 22%; Population Mitotic Cells (%) [11]: 75% and 66%; Population Normal (%) [11]: 84% and 80%; Population Pyknosed Nuclei (%) [11]: 11%; Population Tubulin-Different-Phenotype (%) [11]: 68% and 80%; Total Cell Count [11]: 124 and 166; Population Apoptotic (%) [12]: 66%; Population Fragmented Nuclei (%) [12]: 35% and 36%; Population Healthy Nuclei (%) [12]: 62% and 60%; Population Hoechst High Intensity Objects (%) [12]: 18% and 14%; Population Membrane Permeable-Phenotype (%) [12]: 16% and 11%; Population Mitochondria Different-Phenotype (%) [12]: 11% and 17%; Population Mitotic Cells (%) [12]: 33%; Population Normal (%) [12]: 81% and 85%; Population Pyknosed Nuclei (%) [12]: 2%; Population Tubulin-Different-Phenotype (%) [12]: 84% and 96%; Total Cell Count [12]: 169 and 170
